# Data: ChEMBL document CHEMBL1255568, “Amino derivatives of indole as potent inhibitors of isoprenylcysteine carboxyl methyltransferase” (J Med Chem, 2010)
# How the values were obtained:
# [1] = target: Protein-S-isoprenylcysteine O-methyltransferase (Homo sapiens, UniProt O60725); experiment: Inhibition of recombinant ICMT expressed in Sf9 cells using [3H] AdoMet after 20 mins by scintillation counting
# Procedure, shortened: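 Sf9 membranes carrying recombinant Icmt (1.0 μg protein) in 100 mM Hepes pH 7.4, 5 mM MgCl2, 100 μM EDTA. Preincubated with compound (final DMSO 2% v/v) for 20 min at 37 °C. Reaction started with final 1 μM biotin-farnesyl-L-cysteine and 0.5 μM [3H]AdoMet, run 20 min at 37 °C, then stopped with Tween 20. Product captured overnight at 4 °C on streptavidin beads, washed, and counted by scintillation. Mean ± SD of 3 or more determinations.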
# MDA-MB-231 = experiment: Antiproliferative activity against human MDA-MB-231 cells after 72 hrs by colorimetric tetrazolium assay; format: functional, cell-based; settings: MDA-MB-231, 72 h
# Procedure, shortened: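 MDA-MB-231 cells grown in DMEM with 10% FBS and penicillin/streptomycin at 37 °C, 5% CO2, used within passages 10-25. Seeded at 2400 cells/well in DMEM with 5% FBS for 24 h, then exposed to compound (final DMSO 0.5% v/v) for 72 h. MTS-type tetrazolium reagent added for 2 h at 37 °C, absorbance read at 490 nm, blank subtracted. Triplicate wells. IC50 from sigmoidal viability curve, mean of at least two determinations.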
# Chain of Protein-S-isoprenylcysteine O-methyltransferase (O60725 whole entry): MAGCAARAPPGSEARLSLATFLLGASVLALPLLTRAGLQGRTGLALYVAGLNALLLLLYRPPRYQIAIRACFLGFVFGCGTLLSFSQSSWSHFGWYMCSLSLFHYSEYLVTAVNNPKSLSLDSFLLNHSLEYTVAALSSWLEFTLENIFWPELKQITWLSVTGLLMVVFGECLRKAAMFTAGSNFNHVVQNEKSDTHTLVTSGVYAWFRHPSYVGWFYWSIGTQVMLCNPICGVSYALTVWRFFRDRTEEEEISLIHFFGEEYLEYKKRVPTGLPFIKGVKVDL
IC50 [1],IC50 (MDA-MB-231),Structure (SMILES)
–,> 100 µM,CC(C)=CCn1cc(CC(N)=O)c2cc(F)ccc21
–,20.7 µM,CCCCCCCCn1cc(CCC(N)=O)c2cc(-c3cccc(C)c3)ccc21
76 µM,> 100 µM,CCCCCCCCn1cc(CC(=O)OC)c2cc(-c3cccc(C)c3)ccc21
> 100 µM,> 100 µM,CCCCCCCCn1cc(CC(=O)OCC)c2cc(-c3cccc(C)c3)ccc21
1.8 µM,30 µM,CCCCCCCCn1cc(CNC(C)=O)c2cc(-c3cccc(C)c3)ccc21
1.2 µM,17.5 µM,CCCCCCCCn1cc(CNS(C)(=O)=O)c2cc(-c3cccc(C)c3)ccc21
1 µM,21.2 µM,CCCCCCCCn1cc(CC(N)=O)c2cc(-c3ccccc3C)ccc21
0.6 µM,5.5 µM,CCCCCCCCn1cc(CN(CC)CC)c2cc(-c3ccccc3C)ccc21
0.6 µM,3.4 µM,CCCCCCCCn1cc(CN(CC)CC)c2cc(-c3ccc(C)cc3)ccc21
1.9 µM,22.4 µM,CCCCCCCCn1cc(CC(N)=O)c2cc(-c3cccc(OC)c3)ccc21
1.8 µM,26 µM,CCCCCCCCn1cc(CC(N)=O)c2cc(-c3ccccc3)ccc21
6.5 µM,50 µM,CCCCCCCCn1cc(CC(N)=O)c2ccccc21
–,70 µM,CCCCCCCCn1cc(CC(N)=O)c2cc(F)ccc21
4.1 µM,7.2 µM,CCCCCCCCn1cc(CN(CC)CC)c2cc(F)ccc21
0.7 µM,2.9 µM,CCCCCCCCn1cc(CN)c2cc(-c3cccc(C)c3)ccc21
1.3 µM,6.8 µM,CCCCCCCCn1cc(CN(C)C)c2cc(-c3cccc(C)c3)ccc21
0.9 µM,5.3 µM,CCCCCCCCn1cc(CN(C)C(C)C)c2cc(-c3cccc(C)c3)ccc21
1.3 µM,18.7 µM,CCCCCCCCn1cc(CC(N)=O)c2cc(-c3cccc(OCC)c3)ccc21
1 µM,–,CCCCCCCCn1cc(CC(N)=O)c2cc(-c3ccc(C)cc3)ccc21

# Second part, the compound before the results:
Structure (SMILES),IC50 [1],IC50 (MDA-MB-231)
CCN(CC)Cc1cn(CC=C(C)C)c2ccccc12,67 µM,74 µM
CCCCCCCCn1cc(CN2CCN(C)CC2)c2cc(-c3cccc(C)c3)ccc21,0.9 µM,6.1 µM
CCCCCCCCn1cc(CN2CCOCC2)c2cc(-c3cccc(C)c3)ccc21,2.7 µM,24.5 µM
CCCCCCCCn1cc(C(N)=O)c2cc(-c3cccc(C)c3)ccc21,–,> 100 µM
CC(C)=CCn1ccc2cc(-c3cccc(C)c3)ccc21,–,> 100 µM
CCN(CC)Cc1cn(CC=C(C)C)c2ccc(-c3cccc(C)c3)cc12,2.4 µM,3.8 µM
CC(C)=CCn1cc(CN2CCCCC2)c2cc(-c3cccc(C)c3)ccc21,2.1 µM,3.9 µM
CC(C)=CCn1cc(CN2CCOCC2)c2cc(-c3cccc(C)c3)ccc21,–,34 µM
CCN(CC)Cc1cn(CC=C(C)C)c2ccc(F)cc12,35 µM,32 µM
CC(C)=CCn1cc(CC(N)=O)c2cc(-c3cccc(C)c3)ccc21,7.7 µM,28.5 µM
CC(C)=CCC/C(C)=C/Cn1cc(CC(N)=O)c2cc(-c3cccc(C)c3)ccc21,1 µM,10.6 µM
CCCCCCCCn1cc(CC(=O)N(CC)CC)c2cc(-c3cccc(OC)c3)ccc21,0.8 µM,52 µM
CCCCCCCCn1cc(CC(=O)N(CC)CC)c2cc(-c3cccc(OCC)c3)ccc21,1 µM,26.8 µM
CCCCCCCCn1ccc2cc(-c3cccc(C)c3)ccc21,> 100 µM,> 100 µM
CCCCCCCCn1cc(CC(=O)N(C)C)c2cc(-c3cccc(C)c3)ccc21,1.5 µM,31 µM
CCCCCCCCn1cc(CC(=O)N(CC)CC)c2cc(-c3cccc(C)c3)ccc21,1.4 µM,27 µM
CCCCCCCCn1cc(CC(=O)N2CCCC2)c2cc(-c3cccc(C)c3)ccc21,1.2 µM,15.6 µM
CCCCCCCCn1cc(CC(=O)N2CCCCC2)c2cc(-c3cccc(C)c3)ccc21,1.8 µM,28.9 µM
CCCCCCCCn1cc(CC(=O)N2CCN(C)CC2)c2cc(-c3cccc(C)c3)ccc21,–,19.7 µM
CCCCCCCCn1cc(CN(CC)CC)c2cc(-c3cccc(C)c3)ccc21,0.7 µM,3.6 µM
CCCCCCCCn1cc(CN(C(C)C)C(C)C)c2cc(-c3cccc(C)c3)ccc21,1.7 µM,20.1 µM
CCCCCCCCn1cc(CN(CCC)CCC)c2cc(-c3cccc(C)c3)ccc21,0.8 µM,13 µM
CCCCCCCCn1cc(CN2CCCC2)c2cc(-c3cccc(C)c3)ccc21,0.5 µM,5.1 µM
CCCCCCCCn1cc(CN2CCCCC2)c2cc(-c3cccc(C)c3)ccc21,0.7 µM,4.9 µM
Cc1cccc(-c2ccc3c(c2)c(CC(N)=O)cn3Cc2cccc(C(F)(F)F)c2)c1,2.5 µM,17.2 µM
Cc1cccc(-c2ccc3[nH]cc(CC(N)=O)c3c2)c1,33 µM,> 100 µM
